Test results as given in ChEMBL document CHEMBL1132482, “Discovery of a series of cyclohexylethylamine-containing protein farnesyltransferase inhibitors exhibiting potent cellular activity” (J Med Chem, 1999).

How the values were obtained:
[1] = biological target: Protein farnesyltransferase (Rattus norvegicus, UniProt Q02293+Q04631); test: In vitro inhibitory activity against Farnesyltransferase (FTase); format: protein-complex assay
Outline: (§1)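 Compounds were generally tested once, with some tested at n = 2, 4 or 8. Enzyme values are IC50 and cellular values are EC50 (nM). Stated assay reliability is ±50% for the in vitro assay and ±50–100% for the cellular assay. A 3-fold difference is treated as significant.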

[2] = organism: Rattus norvegicus; test: Inhibitory activity against whole cell Ras prenylation; format: functional; outline: as §1
[3] = organism: Rattus norvegicus; test: Inhibitory activity against whole cell Ras prenylation at a concentration of 1000 nM; format: functional
[4] = organism: Rattus norvegicus; test: Inhibitory activity against whole cell Ras prenylation at a concentration of 50 nM; format: functional
[5] = organism: Rattus norvegicus; test: Inhibitory activity against whole cell Ras prenylation at a concentration of 300 nM; format: functional

| IC50 [1] [nM] | EC50 [2] [nM] | Compound | inhibition at 1 µM [3] [%] | inhibition at 0.05 µM [4] [%] | inhibition at 0.3 µM [5] [%] |
| --- | --- | --- | --- | --- | --- |
| 12 | – | CSCC[C@H](NC(=O)c1ccc(CN[C@@H](CO)CC2CCCCC2)cc1-c1ccccc1C)C(=O)O | – | – | – |
| 0.17 | 200 | CSCC[C@H](NC(=O)c1ccc(CNCCC2CCCCC2)cc1-c1ccccc1C)C(=O)O | – | – | – |
| 4 | – | CSCC[C@H](NC(=O)c1ccc(CN[C@H](CO)C2CCCCC2)cc1-c1ccccc1C)C(=O)O | – | – | – |
| 1.2 | – | CCS(=O)(=O)C[C@H](CC1CCCCC1)NCc1ccc(C(=O)N[C@@H](CCS(C)(=O)=O)C(=O)O)c(-c2ccccc2C)c1 | 63 | – | – |
| 3.5 | > 1000 | CSCC[C@H](NC(=O)c1ccc(CN(CCC2CCCCC2)Cc2ccccc2)cc1-c1ccccc1C)C(=O)O | – | – | – |
| 8 | – | CSCC[C@H](NC(=O)c1ccc(CN[C@H](CO)CC2CCCCC2)cc1-c1ccccc1)C(=O)O | – | – | – |
| 0.22 | – | CSCC[C@H](NC(=O)c1ccc(CN[C@H](/C=C/CC(C)C)CC2CCCCC2)cc1-c1ccccc1C)C(=O)O | – | – | – |
| 0.42 | – | CSCC[C@H](NC(=O)c1ccc(CN[C@H](CSc2ccccc2C)CC2CCCCC2)cc1-c1ccccc1C)C(=O)O | 77 | – | – |
| 0.14 | – | CCS(=O)(=O)C[C@H](CC1CCCCC1)NCc1ccc(C(=O)N[C@@H](CCSC)C(=O)O)c(-c2ccccc2C)c1 | – | 59 | – |
| 0.25 | – | CSCC[C@H](NC(=O)c1ccc(CNC(CC2CCCCC2)CC2CCCCC2)cc1-c1ccccc1C)C(=O)O | 75 | – | – |
| 0.17 | 160 | CSCC[C@H](NC(=O)c1ccc(CN(CCC2CCCCC2)C(=O)OC(C)(C)C)cc1-c1ccccc1C)C(=O)O | – | – | – |
| 0.6 | 2.8 | CSCC[C@H](NC(=O)c1ccc(CN[C@H](CSC(C)(C)C)CC2CCCCC2)cc1-c1ccccc1C)C(=O)O | – | – | – |
| 1.1 | > 1000 | CSCC[C@H](NC(=O)c1ccc(CN(CCC2CCCCC2)C(=O)c2ccccc2)cc1-c1ccccc1C)C(=O)O | – | – | – |
| 10 | – | CSCC[C@H](NC(=O)c1ccc(CN[C@@H](CO)C2CCCCC2)cc1-c1ccccc1C)C(=O)O | – | – | – |
| 0.7 | > 1000 | CSCC[C@H](NC(=O)c1ccc(CN[C@H](C)CC2CCCCC2)cc1-c1ccccc1C)C(=O)O | – | – | – |
| 0.7 | > 1000 | CC[C@H](CC1CCCCC1)NCc1ccc(C(=O)N[C@@H](CCSC)C(=O)O)c(-c2ccccc2C)c1 | – | – | – |
| 1 | – | CCSC[C@H](CC1CCCCC1)NCc1ccc(C(=O)N[C@@H](CCS(C)(=O)=O)C(=O)O)c(-c2ccccc2C)c1 | – | – | 34 |
| 0.46 | 4.3 | CCCC[C@H](CC1CCCCC1)NCc1ccc(C(=O)N[C@@H](CCSC)C(=O)O)c(-c2ccccc2C)c1 | – | – | – |
| 0.28 | 52 | CSCC[C@H](NC(=O)c1ccc(CN[C@H](CCCC(C)C)CC2CCCCC2)cc1-c1ccccc1C)C(=O)O | – | – | – |
| 4.6 | – | CSCC[C@H](NC(=O)c1ccc(CN[C@H](CO)Cc2ccccc2)cc1-c1ccccc1C)C(=O)O | – | – | – |
| 0.2 | 4.4 | CCSC[C@H](CC1CCCCC1)NCc1ccc(C(=O)N[C@@H](CCSC)C(=O)O)c(-c2ccccc2C)c1 | – | – | – |
| 0.16 | 190 | CSCC[C@H](NC(=O)c1ccc(CN[C@H](CO)CC2CCCCC2)cc1-c1ccccc1C)C(=O)O | – | – | – |
| 0.41 | – | CSCC[C@H](NC(=O)c1ccc(CN[C@H](CSC2CCCCC2)CC2CCCCC2)cc1-c1ccccc1C)C(=O)O | 80 | – | – |
| 0.66 | – | COC[C@H](CC1CCCCC1)NCc1ccc(C(=O)N[C@@H](CCSC)C(=O)O)c(-c2ccccc2C)c1 | – | – | 47 |
| 2.9 | > 1000 | CSCC[C@H](NC(=O)c1ccc(CN(CCC2CCCCC2)C(C)=O)cc1-c1ccccc1C)C(=O)O | – | – | – |
| 0.87 | 12 | CSCC[C@H](NC(=O)c1ccc(CN(C)CCC2CCCCC2)cc1-c1ccccc1C)C(=O)O | – | – | – |
| 0.2 | 12 | CSCC[C@H](NC(=O)c1ccc(CN[C@H](CSc2ccccc2)CC2CCCCC2)cc1-c1ccccc1C)C(=O)O | – | – | – |
